From ChEMBL document CHEMBL1123924, “Structure-activity studies of antagonists of luteinizing hormone-releasing hormone with emphasis on the amino-terminal region” (1987)
Residues, ends and D or L forms follow the SMILES beside them.

How the values were obtained:
Format in all cases: functional
[1] = organism: Rattus norvegicus; assay: Antiovulatory activity was expressed as the percentage of 12 rats blocked at a dose 0.5 ug.; conditions: in the assay text read “14 rats” for “12 rats”
Outline: (§1)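 Sprague-Dawley rats given peptide by subcutaneous injection at noon on the day of proestrus, in 40% propane-1,2-diol–0.9% saline vehicle. Oviducts examined for ova the following day.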

[2] = organism: Rattus norvegicus; assay: Antiovulatory activity was expressed as the percentage of 9 rats blocked at a dose 0.5 ug.; outline: as §1
[3] = organism: Rattus norvegicus; assay: Antiovulatory activity was expressed as the percentage of 9 rats blocked at a dose 1 ug.; outline: as §1

Structure (SMILES)	Antiovulatory activity [1]	Antiovulatory activity [2]	Antiovulatory activity [3]
CC(=O)N[C@H](Cc1ccc2ccccc2c1)C(=O)N[C@H](Cc1ccc(Cl)cc1)C(=O)N[C@H](Cc1ccc(O)cc1)C(=O)N[C@@H](CO)C(=O)N[C@@H](Cc1ccc(O)cc1)C(=O)N[C@H](CCCN=C(N)N)C(=O)N[C@@H](Cc1ccccc1)C(=O)N[C@@H](CCCN=C(N)N)C(=O)N1CCC[C@H]1C(=O)N[C@H](C)C(N)=O	86%		
CC(=O)N[C@H](Cc1ccc2ccccc2c1)C(=O)N[C@H](Cc1ccccc1)C(=O)N[C@H](Cc1ccccc1)C(=O)N[C@@H](CO)C(=O)N[C@@H](Cc1ccc(O)cc1)C(=O)N[C@H](CCCN=C(N)N)C(=O)N[C@@H](Cc1ccccc1)C(=O)N[C@@H](CCCN=C(N)N)C(=O)N1CCC[C@H]1C(=O)N[C@H](C)C(N)=O (HELM PEPTIDE1{[ac].[O=C([C@@H](Cc1ccc2ccccc2c1)N[*:1])[*:2]].[dF].[dF].S.Y.[dR].F.R.P.[dA].[am]}$$$$V2.0)		56%	100%
